Assay [1] is described as follows: S. cerevisiae growth inhibition in permissive medium (OD615), pilot counter-assay for S. cerevisiae lifespan shortening project, permissive growth control (AID 705;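 active means growth inhibition above 25% in both replicates, a cutoff set 3 SD above the mean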). As to conditions: OD615, 24 h, at 10 µM, active compounds read high. Put shortly:
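assay system = Saccharomyces cerevisiae strain carrying genetically modified DeaD replicative-lifespan system | medium = SC raffinose/galactose permissive medium | dosing = 10 µM single dose, 0.25% DMSO | schedule = 24 h compound exposure at 30 °C after 4 h pre-growth | measured by = OD at 615 nm | read-out basis = growth inhibition from lowered OD615 after 24 h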

Assay [2] is described as follows: S. cerevisiae growth inhibition in restrictive medium, OD615, pilot screen, restrictive growth control, yeast lifespan reduction project (AID 706;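 active means growth inhibition above a set limit, 3 SD over mean compound inhibition, in both replicates, cut at about 43% in these data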). As to conditions: OD615, 48 h, at 10 µM, active compounds read high. In outline: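 Buffer or medium: CSMM-D glucose medium. Material: genetically modified Saccharomyces cerevisiae, DeaD replicative lifespan assay strain. Times: 48 h compound exposure at 30 °C. Measured by: optical density at 615 nm.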

The nature of assay [3]: doxorubicin toxicity protection in MRP-1 cells – H69AR cells, CellTiter-Glo, duplicate, MRP-1 activator project, pilot screen (AID 807;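 active means viability increase at or above a cutoff of the median across tested compounds plus 3 SD, cut at about 8.5% in these data, passing the limit was not always enough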;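 further: compound pretreatment 18-22 h then 72 h combined with doxorubicin; 0% = doxorubicin alone and 100% = vehicle without doxorubicin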). As to conditions: H69AR viability with doxorubicin, CellTiter-Glo luminescence; at 10 µM; active compounds read high. (In general: ATP-based viability assays read luminescence as a measure of living cells.)
Assay [4] can be described thus: viability of HCT116 without oncogenic beta-catenin – human colon tumor cells, pilot screen (AID 823;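 active means cell viability at or below a set limit in both duplicate runs, the limit being the all-compound median minus 4 SD, cut at about 23% in these data, passing the limit was not always enough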;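 further: 0% = wells killed by 20 µM Hyamine and 100% = untreated DMSO cell wells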). As to conditions: HCT116 beta-catenin knockout viability, CellTiter-Glo, 60 h; at 10 µM; active compounds read low.
Assay [5] is described as follows: viability of PTEN-null HCT116 cells – cell-based, HCT116 clonal line, CellTiter-Glo, pilot screen (AID 824;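 active means viability at or below 27.92% in each of two runs, the all-compound median minus 4 SD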;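 further: 0% = 20 µM Hyamine control and 100% = vehicle cell control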). As to conditions: HCT116 PTEN-deleted viability, 60 h, at 10 µM, active compounds read low.
The nature of assay [6]: RAM pathway blockade in budding yeast – dse1pr::URA3 reporter, 5-FOA selection, pilot screen (AID 869;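 active means inhibition over a set limit, the all-compound mean plus 3 SD, in both replicate runs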;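 further: 0% = DMSO wells with no growth and 100% = 10 µM 1-NA-PP1 with full growth; RAM network block rescues cells from 5-FOA so hits raise OD615 growth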). As to conditions: S. cerevisiae dse1pr::URA3 5-FOA growth, OD615, 2 d; at 10 µM; active compounds read high; strain carries analog-sensitive mutant Cbk1 kinase.
A short description of assay [7]: RAM signaling pathway blockade in yeast – S. cerevisiae, Pdr1DBD-CYC8 efflux-inhibited sensitized strain, primary screen (AID 1298).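 Further: 0% = DMSO untreated cells without growth and 100% = 10 µM 1-NA-PP1 full growth; higher means more yeast growth rescued from 5-FOA killing.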 As to conditions: S. cerevisiae cbk1-as DSE1-URA3 strain, 5-FOA growth OD615, 2 d; at 50 µM; active compounds read high.

Values without a mark were called inactive. Inconclusive results are not listed. The source made the active and inactive calls.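 How the source made its calls, unless noted: active means RAM network inhibition above 8.4% in each of two replicates, 3 SD over the compound average; inconclusive means above 8.4% inhibition in only one replicate; inactive means 8.4% inhibition or less in each replicate.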

For `O=C(NCC1CCCO1)c1ccc2c(c1)N(Cc1ccccc1)C(=O)CS2=O` (stereo unspecified), the growth inhibition in assay [1] was -1.31%; in assay [2], 8.91%. Moreover, the viability increase in assay [3] is -0.66%. The values for the viability in assay [4] and in assay [5] were 91.2% and 88.3%, respectively. For the same molecule, in assay [6], the inhibition (in general, the drop in the measured response relative to a control, in per cent) is 1.06%. In assay [7], the RAM network inhibition was 0.78%.

With `Cc1cc(C)c(S(=O)(=O)NCCCN2CCOCC2)cc1Br`, the growth inhibition in assay [1] was -7.38%; in assay [2], -14.8%. Also, the viability increase in assay [3] was -2.34%. In addition, the results for the viability in assay [4] and in assay [5] were 91.8% and 90.9%, respectively. The inhibition in assay [6] is 0.75%. In addition, the RAM network inhibition in assay [7] is 0.92%.

Regarding `C=CCn1cc(C(=O)N2CCN(C)CC2)c(=O)c2cc(S(=O)(=O)N3CCCC3)ccc21`, the growth inhibition in assay [1] is -6.54%; in assay [2], -12.6%. Also, in assay [3], the viability increase was -0.09%. Further, the results for the viability in assay [4] and in assay [5] were 105% and 106%, respectively. In addition, the inhibition in assay [6] was 0.73%. Moreover, in assay [7], the RAM network inhibition was 3.9%.

Regarding `CCOC(=O)N1CCN(C(c2ccc(C)cc2)c2sc3nc(C)nn3c2O)CC1` (stereo unspecified), the values for the growth inhibition in assay [1] and in assay [2] were 2.26% and 4.33%, respectively. Also, in assay [3], the viability increase was -0.59%. Further, the figures for the viability in assay [4] and in assay [5] were 108% and 102%, respectively. The inhibition in assay [6] is 0.185%. Also, the RAM network inhibition in assay [7] is 0.28%.

As for `COC(=O)c1cc(NC2c3ccccc3C(=O)N2c2ccc(Cl)cn2)cc(C(=O)OC)c1` (stereo unspecified), the growth inhibition in assay [1] was -20.1%; in assay [2], -16.2%. Also, the viability increase in assay [3] was 0.19%. For the same molecule, the results for the viability in assay [4] and in assay [5] were 71.2% and 64.4%, respectively. In assay [6], the inhibition is 1.5%. In assay [7], the RAM network inhibition is 4.41%.

On to `CCOC(=O)CNC(=O)CSc1nnc(Cn2c(=O)sc3ccccc32)n1C`, for which the results for the growth inhibition in assay [1] and in assay [2] were -6.96% and 6.85%, respectively. In assay [3], the viability increase was -1.45%. The viability (commonly a read-out of living cells in per cent, often relative to untreated cells) was 108% in assay [4] and 98% in assay [5]. Also, the inhibition in assay [6] is 0.83%. Also, the RAM network inhibition in assay [7] was 3.34%.

As for `CCOC(=O)c1c(C)[nH]c(C(=O)OC)c1CCC(=O)OC`, the growth inhibition is -9.89% in assay [1] and -23.6% in assay [2]. Moreover, the viability increase in assay [3] is -2.86%. Further, the viability in assay [4] is 90.8%; in assay [5], 91.9%. The inhibition in assay [6] was 2.56%. Further, in assay [7], the RAM network inhibition is 2.65%.

With `CC(=O)c1c(C)nn(C(=O)c2cccs2)c1C`, the growth inhibition is 1.07% in assay [1] and 5.09% in assay [2]. In assay [3], the viability increase is -0.49%. Also, the viability in assay [4] was 91%; in assay [5] it was 106%. The inhibition in assay [6] is 1.89%. For the same molecule, in assay [7], the RAM network inhibition was -0.62%.

On to `Cc1c(C(=O)N2CCC(C(N)=O)CC2)sc(N)c1C#N`, for which the growth inhibition was -12.1% in assay [1] and -8.07% in assay [2]. Also, the viability increase in assay [3] is -0.41%. For the same molecule, the values for the viability in assay [4] and in assay [5] were 94.7% and 99.1%, respectively. The inhibition in assay [6] is 2.91%. Besides, the RAM network inhibition in assay [7] is 9.2%.

Turning to `C=CCn1c(O)c(C2=c3ccccc3=NC2=O)sc1=Nc1ccc(O)cc1`, the growth inhibition is -4.33% in assay [1] and -12% in assay [2]. Further, the viability increase in assay [3] was -8.74%. The figures for the viability in assay [4] and in assay [5] were 2.1% (active) and 1.53% (active), respectively. Besides, in assay [6], the inhibition was 1.98%. Moreover, in assay [7], the RAM network inhibition is 2.7%.

Consider `Clc1ccc(C2CC(c3cccs3)n3ncnc3N2)cc1Cl` (stereo unspecified), for which the growth inhibition in assay [1] is -2.88%; in assay [2], 29.1%. In addition, the viability increase in assay [3] was -5.77%. The values for the viability in assay [4] and in assay [5] were 80.2% and 72.9%, respectively. Besides, the inhibition in assay [6] was 0.94%. Also, the RAM network inhibition in assay [7] was -1.53%.

Regarding `O=C(CCCOc1ccccc1)Nc1cccc(C(=O)O)c1`, the growth inhibition in assay [1] is -0.54%; in assay [2], 3.65%. In addition, the viability increase in assay [3] was 0.34%. The viability in assay [4] is 96%; in assay [5], 98.6%. Further, the inhibition in assay [6] is 2.61%. Also, the RAM network inhibition in assay [7] was 2.71%.

For `COc1ccccc1NC(=O)C1=C(C)NC(=O)NC1c1ccc(C)cc1` (stereo unspecified), the growth inhibition is -6.15% in assay [1] and -13.7% in assay [2]. Also, the viability increase in assay [3] was -1.68%. In addition, the viability in assay [4] was 105%; in assay [5] it was 95.6%. Besides, the inhibition in assay [6] is 1.23%. Besides, the RAM network inhibition in assay [7] was -1.08%.

Regarding `CC1(C)CC(=O)C(C=NCCCN2CCOCC2)=C(O)C1`, the growth inhibition in assay [1] is -0.685%; in assay [2], 0.465%. Also, in assay [3], the viability increase is -0.36%. In addition, the figures for the viability in assay [4] and in assay [5] were 97.6% and 97%, respectively. Further, in assay [6], the inhibition was -0.16%. For the same molecule, the RAM network inhibition in assay [7] is -0.83%.

Turning to `Cc1c(NC(=O)CCCCCN2C(=O)C3C4C=CC(C4)C3C2=O)c(=O)n(-c2ccccc2)n1C` (stereo unspecified), the growth inhibition is 5.03% in assay [1] and 5.79% in assay [2]. Moreover, in assay [3], the viability increase is -0.51%. In addition, the viability in assay [4] was 103%; in assay [5], 100%. Further, the inhibition in assay [6] was 0.685%. In addition, the RAM network inhibition in assay [7] was 2.6%.

For `COC(=O)c1c(NC(=O)CCCC(=O)O)sc(C)c1C`, the growth inhibition in assay [1] is -6.98%; in assay [2] it was 3.54%. The viability increase in assay [3] was -3.07%. In addition, the viability in assay [4] is 91.8%; in assay [5], 87.9%. Also, the inhibition in assay [6] is 0.305%. For the same molecule, the RAM network inhibition in assay [7] was 3.63%.

Turning to `CCC(C)NC(=O)C1CCN(C(=O)c2ccccc2)CC1` (stereo unspecified), the growth inhibition in assay [1] is -3.49%; in assay [2], -5.37%. The viability increase in assay [3] was 0.74%. For the same molecule, the viability in assay [4] was 102%; in assay [5] it was 98.2%. Besides, in assay [6], the inhibition is 1.18%. Further, the RAM network inhibition in assay [7] was 1.87%.

Consider `Cc1cccc(C)c1NC(=O)C1(N(Cc2ccco2)C(=O)CC2NC(=O)NC2=O)CCCCC1` (stereo unspecified), for which the growth inhibition in assay [1] was -7.47%; in assay [2], -10.5%. For the same molecule, in assay [3], the viability increase was -2.27%. Also, the values for the viability in assay [4] and in assay [5] were 92.7% and 93.9%, respectively. Also, the inhibition in assay [6] is 1.23%. For the same molecule, the RAM network inhibition in assay [7] is 0.68%.

For the origin of these results see PubChem BioAssay.
